Source: ChEMBL document CHEMBL5252514, “Conopeptide-Derived κ-Opioid Agonists (Conorphins): Potent, Selective, and Metabolic Stable Dynorphin A Mimetics with Antinociceptive Properties” (J Med Chem, 2016)
Where a SMILES comes first, the peptide text is derived from it.

Experiments:
[1] = species on record: Homo sapiens; experiment: Selectivity ratio, ratio of Ki for human KOR to Ki for human MOR
[2] = Metabolic stability in Wistar rat plasma assessed as half life by HPLC analysis; assay type: ADME, cell-free
Outline: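 Peptide at 1 mg/mL in sterile PBS pH 7.4 was mixed 1:1 with thawed, centrifuged Wistar rat plasma supernatant and incubated at 37°C in triplicate. Samples at 0, 1, 2, 3, 4, 6 and 24 h were quenched with acetonitrile and then 2% TFA/water, and analysed by HPLC with inline electrospray MS.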

[3] = species on record: Homo sapiens; experiment: Selectivity ratio, ratio of Ki for human KOR to Ki for human DOR
[4] = target: T1, Kappa-type opioid receptor (Homo sapiens, UniProt P41145); experiment: Displacement of [3H]U69593 from human kappa opioid receptor expressed in CHO-K1 cells incubated for 1 hr by 1450 microbeta scintillation counter analysis; assay type: cell-based
T1 sequence (P41145 whole entry): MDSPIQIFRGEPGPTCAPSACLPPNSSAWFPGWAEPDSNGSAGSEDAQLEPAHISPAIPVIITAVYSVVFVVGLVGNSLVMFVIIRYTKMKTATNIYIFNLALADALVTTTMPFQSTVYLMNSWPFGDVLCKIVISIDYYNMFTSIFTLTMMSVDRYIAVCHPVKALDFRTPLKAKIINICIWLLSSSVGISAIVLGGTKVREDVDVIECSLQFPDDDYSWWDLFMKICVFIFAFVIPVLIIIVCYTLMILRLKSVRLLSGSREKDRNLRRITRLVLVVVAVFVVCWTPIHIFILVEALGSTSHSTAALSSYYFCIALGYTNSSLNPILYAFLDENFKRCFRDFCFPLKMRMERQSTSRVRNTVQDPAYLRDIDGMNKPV
Outline: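 Membranes from transiently KOR-transfected CHO-K1 cells (~2 µg/well) used in SPA with 3H-U69,593 (1 nM). Competitor ranged 1 pM–10 µM in 50 mM Tris-HCl pH 7.4, 5 mM MgCl2, 0.1% BSA. Incubated 1 h at room temperature with shaking. Nonspecific binding defined with 10 µM dynorphin A. Sigmoidal dose-response fit; at least three independent experiments in triplicate.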

[5] = target: T1, Kappa-type opioid receptor; experiment: Agonist activity at human kappa opioid receptor expressed in CHO-K1 cells assessed as ERK phosphorylation incubated for 2 hrs by Alphascreen surefire method; assay type: cell-based
Outline: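 CHO-K1 cells transiently transfected with KOR plasmid, harvested 24 h later, plated at 50,000 cells/well and settled 24 h, then serum-starved 12 h. Ligands in serum-free medium applied 10 min at room temperature. Lysates read by AlphaScreen SureFire phospho-ERK1/2 after 2 h at 37 °C. Curves fitted by sigmoidal dose-response.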

[6] = species on record: Homo sapiens; experiment: Selectivity ratio, ratio of Ki for human KOR to Ki for human NOP
[7] = target: T1, Kappa-type opioid receptor; experiment: Agonist activity at human kappa opioid receptor expressed in CHO-K1 cells assessed as inhibition of forskolin-stimulated cAMP production incubated for 30 mins by LANCE cAMP assay; assay type: cell-based
Outline: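 Transiently KOR-transfected CHO-K1 cells taken 24 h post-transfection, 3,000 cells/well in HBSS stimulation buffer (0.1% BSA, 0.5 mM IBMX, 5 mM HEPES, pH 7.4). Forskolin (1 µM final) and ligand added, then 30 min at RT. LANCE Eu-cAMP tracer/anti-cAMP TR-FRET read after 1 h at RT. Sigmoidal dose-response fit.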

## CC[C@H](C)[C@H](NC(=O)[C@H](CCC(N)=O)NC(=O)[C@H](CCCNC(=N)N)NC(=O)[C@H](CCCNC(=N)N)NC(=O)[C@@H]1CSSC[C@H](NC(=O)[C@@H](N)CC(N)=O)C(=O)N1)C(=O)N[C@H]1CSSC[C@@H](C(N)=O)NC1=O (HELM PEPTIDE1{N.C.C.R.R.Q.I.C.C.[am]}$PEPTIDE1,PEPTIDE1,2:R3-3:R3|PEPTIDE1,PEPTIDE1,8:R3-9:R3$$$V2.0)
[1]
  Ratio Ki: > 630
[2]
  half-life: 15 min
[3]
  Ratio Ki: > 630
[4]
  Ki: 80 nM
[5]
  EC50: 9.85 µM
[6]
  Ratio Ki: > 630
[7]
  EC50: 9450 nM

## CC[C@H](C)[C@H](NC(=O)[C@H](CCC(N)=O)NC(=O)[C@H](CCCNC(=N)N)NC(=O)[C@H](CCCNC(=N)N)NC(=O)[C@@H]1CSSC[C@H](NC(=O)[C@@H]2CCC(=O)N2)C(=O)N1)C(=O)N[C@H]1CSSC[C@@H](C(N)=O)NC1=O (HELM PEPTIDE1{[Glp].C.C.R.R.Q.I.C.C.[am]}$PEPTIDE1,PEPTIDE1,2:R3-3:R3|PEPTIDE1,PEPTIDE1,8:R3-9:R3$$$V2.0)
[1]
  Ratio Ki: > 630
[2]
  half-life: 15 min
[3]
  Ratio Ki: > 630
[4]
  Ki: 67.5 nM
[5]
  EC50: 5.86 µM
[6]
  Ratio Ki: > 630
[7]
  EC50: 11.5 nM

## CC[C@H](C)[C@H](NC(=O)[C@H](CCC(N)=O)NC(=O)[C@H](CCCNC(=N)N)NC(=O)[C@H](CCCNC(=N)N)NC(=O)[C@@H]1CCC(=O)N1)C(=O)N[C@H]1CSSC[C@@H](C(N)=O)NC1=O (HELM PEPTIDE1{[Glp].R.R.Q.I.C.C.[am]}$PEPTIDE1,PEPTIDE1,6:R3-7:R3$$$V2.0)
[1]
  Ratio Ki: > 250
[2]
  half-life: 180 min
[3]
  Ratio Ki: > 250
[4]
  Ki: 191 nM
[5]
  EC50: 7.49 µM
[6]
  Ratio Ki: > 250
[7]
  EC50: 1.9 nM

## N=C(N)NCCC[C@@H](NC(=O)[C@@H](CCCNC(=N)N)NC(=O)[C@@H]1CCCN1C(=O)c1ccc2ccccc2c1)C(=O)N[C@@H](CCC(N)=O)C(=O)N[C@@H](CC1CCCCC1)C(=O)N[C@H]1CSSC[C@@H](C(N)=O)NC1=O
[2]
  half-life: 30 min
[4]
  Ki: 0.07 nM

## N=C(N)NCCC[C@@H](NC(=O)[C@@H](CCCNC(=N)N)NC(=O)[C@@H]1CCCN1C(=O)c1ccc(O)cc1)C(=O)N[C@@H](CCC(N)=O)C(=O)N[C@@H](CS)C(=O)N[C@@H](CC1CCCCC1)C(=O)N[C@H]1CSSC[C@@H](C(N)=O)NC1=O
[2]
  half-life: 120 min
[4]
  Ki: 1.2 nM

## N=C(N)NCCC[C@H](NC(=O)[C@H](CCCNC(=N)N)NC(=O)[C@@H]1CSSC[C@H](NC(=O)[C@@H](N)CC(N)=O)C(=O)N1)C(=O)N[C@@H](CCC(N)=O)C(=O)N[C@@H](Cc1cccc2ccccc12)C(=O)N[C@H]1CSSC[C@@H](C(N)=O)NC1=O (HELM PEPTIDE1{N.C.C.R.R.Q.[O=C([C@H](Cc1cccc2ccccc12)N[*:1])[*:2]].C.C.[am]}$PEPTIDE1,PEPTIDE1,2:R3-3:R3|PEPTIDE1,PEPTIDE1,8:R3-9:R3$$$V2.0)
[2]
  half-life: < 15 min
[4]
  Ki: 2.9 nM

## N=C(N)NCCC[C@@H](NC(=O)[C@@H](CCCNC(=N)N)NC(=O)[C@@H]1CCCN1C(=O)c1ccccc1)C(=O)N[C@@H](CCC(N)=O)C(=O)N[C@H](C(=O)N[C@H]1CSSC[C@@H](C(N)=O)NC1=O)C1CCCCC1
[1]
  Ratio Ki: > 125000
[2]
  half-life: 1200 min
[3]
  Ratio Ki: > 125000
[4]
  Ki: 0.48 nM
[5]
  EC50: 0.00062 µM
[6]
  Ratio Ki: > 125000
[7]
  EC50: 0.39 nM

## N=C(N)NCCC[C@@H](NC(=O)[C@@H](CCCNC(=N)N)NC(=O)[C@@H]1CCCN1C(=O)c1ccccc1)C(=O)NCC(=O)N[C@@H](CC1CCCCC1)C(=O)N[C@H]1CSSC[C@@H](C(N)=O)NC1=O
[2]
  half-life: 60 min
[4]
  Ki: 0.16 nM

## N=C(N)NCCC[C@@H](NC(=O)[C@@H]1Cc2ccccc2CN1)C(=O)N[C@H](CCCNC(=N)N)C(=O)N[C@@H](CCC(N)=O)C(=O)N[C@@H](CC1CCCCC1)C(=O)N[C@H]1C[Se][Se]C[C@@H](C(N)=O)NC1=O
[2]
  half-life: 360 min
[4]
  Ki: 2.4 nM

## N=C(N)NCCC[C@@H](NC(=O)c1cnc2ccccc2c1)C(=O)N[C@H](CCCNC(=N)N)C(=O)N[C@@H](CCC(N)=O)C(=O)N[C@@H](CC1CCCCC1)C(=O)N[C@H]1CSSC[C@@H](C(N)=O)NC1=O
[2]
  half-life: 45 min
[4]
  Ki: 0.71 nM
